ChEMBL document CHEMBL1129574, “Synthesis, structure-activity relationships, and pharmacokinetic properties of dihydroorotate dehydrogenase inhibitors: 2-cyano-3-cyclopropyl-3-hydroxy-N-[3'-methyl-4'-(trifluoromethyl)phenyl ] propenamide and related compounds” (J Med Chem, 1996)

Key:
[1] = t1/2 in mouse plasma after oral dose (30/mg/Kg); format: ADME, organism-based
Procedure, shortened: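 Male CD-1 mice (25–32 g, n=5/time point) gavaged orally 30 mg/kg (10 mL/kg). Blood by exsanguination under ether at 0, 1, 3, 6, 24, 48, 72 h, pooled per time point, heparinized; plasma stored −20 °C. Drug quantified by reversed-phase HPLC (ODS, pH 7 phosphate/acetonitrile 65:35, UV 300 nm) with internal standard and spiked-plasma calibration.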

[2] = t1/2 in rat plasma after oral dose (10 mg/kg); format: ADME, organism-based
Procedure, shortened: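 Male Wistar CFHB rats (190–220 g, n=3/time point) given 10 mg/kg orally by gavage (10 mL/kg). Cardiac-puncture blood under ether at 0, 1, 3, 6, 24, 48, 72 h, individual heparinized samples; plasma kept at −20 °C. Levels by HPLC (ODS column, 0.1 M pH 7 phosphate 65%/acetonitrile 35%, UV 300 nm), internal standard, peak-area calibration from spiked blank plasma.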

[3] = biological target: Dihydroorotate dehydrogenase (quinone), mitochondrial (Mus musculus, UniProt O35435); experiment: Inhibitory concentration tested on enzyme dihydroorotate dehydrogenase in mouse
Dihydroorotate dehydrogenase (quinone), mitochondrial (Mus musculus, UniProt O35435), sequence (O35435 whole entry): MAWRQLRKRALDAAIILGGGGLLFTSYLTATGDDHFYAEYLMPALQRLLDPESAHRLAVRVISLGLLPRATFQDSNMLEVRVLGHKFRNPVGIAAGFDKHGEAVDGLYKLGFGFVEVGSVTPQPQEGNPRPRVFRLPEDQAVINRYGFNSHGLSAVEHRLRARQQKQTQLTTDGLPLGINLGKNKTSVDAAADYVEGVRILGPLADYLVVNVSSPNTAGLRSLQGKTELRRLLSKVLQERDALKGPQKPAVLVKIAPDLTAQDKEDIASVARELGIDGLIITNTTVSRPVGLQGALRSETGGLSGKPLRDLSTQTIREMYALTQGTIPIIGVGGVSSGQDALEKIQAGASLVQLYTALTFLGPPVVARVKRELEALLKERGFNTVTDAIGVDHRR

[4] = biological target: Dihydroorotate dehydrogenase (quinone), mitochondrial (Rattus norvegicus, UniProt Q63707); experiment: Inhibitory concentration tested against enzyme dihydroorotate dehydrogenase in rat
Dihydroorotate dehydrogenase (quinone), mitochondrial (Rattus norvegicus, UniProt Q63707), sequence (Q63707 whole entry): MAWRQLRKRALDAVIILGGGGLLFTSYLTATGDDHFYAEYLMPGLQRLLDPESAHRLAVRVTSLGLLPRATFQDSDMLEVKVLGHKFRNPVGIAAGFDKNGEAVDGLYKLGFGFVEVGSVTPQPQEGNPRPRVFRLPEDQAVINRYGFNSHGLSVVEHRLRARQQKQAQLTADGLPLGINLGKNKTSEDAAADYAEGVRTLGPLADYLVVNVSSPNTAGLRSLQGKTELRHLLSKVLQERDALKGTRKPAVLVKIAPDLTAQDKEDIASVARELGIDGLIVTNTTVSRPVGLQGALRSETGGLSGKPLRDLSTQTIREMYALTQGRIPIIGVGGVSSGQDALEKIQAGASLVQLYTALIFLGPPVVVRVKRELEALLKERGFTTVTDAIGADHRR

Mus musculus [5] = experiment: Compound was tested in vivo for its ability to inhibit DTH(delayed type hypersensitivity ) in mouse at a concentration of 30 mg/kg; format: functional
Procedure, shortened: (§1)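 Male CD-1 mice (25–30 g, n = 8-16) sensitized day 0 by s.c. 1 mg methylated BSA in saline/Freund's complete adjuvant; negative controls saline/FCA. Day 7 challenge: MBSA 0.1 mg into right hind footpad, saline in left. Oral dosing once daily days 4–6 plus twice on day 7 (1 h before, 6 h after challenge). Paw edema read 24 h post-challenge; Student's t-test.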

Rattus norvegicus [6] = experiment: Compound was tested in vivo for its ability to inhibit DTH(delayed type hypersensitivity ) in rat at a concentration of 3 mg/kg; format: functional
Procedure, shortened: (§2)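 Male CFHB rats (160-180 g, n=7-12) sensitized day 0 by tail-base s.c. FCA (0.4 mg M. tuberculosis in liquid paraffin); controls got incomplete adjuvant. Day 7 challenge: soluble M. tuberculosis extract 0.4 mg into right hind footpad, saline in left. Oral dosing once daily days 4-6 and twice day 7 (1 h before, 6 h after). Edema read at 24 h; Student's t-test.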

Mus musculus [7] = experiment: Compound was tested in vivo for its ability to inhibit DTH(delayed type hypersensitivity ) in mouse at a concentration of 10 mg/kg; format: functional; procedure, shortened: as §1
Rattus norvegicus [8] = experiment: In vivo for its ability to inhibit delayed type hypersensitivity in rat following 10 mg/kg administration.
Mus musculus [9] = experiment: Compound was tested in vivo for its ability to inhibit DTH(delayed type hypersensitivity ) in mouse at a concentration of 100 mg/kg; format: functional; procedure, shortened: as §1
Rattus norvegicus [10] = experiment: Compound was tested in vivo for its ability to inhibit DTH(delayed type hypersensitivity ) in rat at a concentration of 50 mg/kg; format: functional; procedure, shortened: as §2
Mus musculus [11] = experiment: In vivo for its ability to inhibit delayed type hypersensitivity in mouse following 30 mg/kg administration.; format: functional; procedure, shortened: as §1
Rattus norvegicus [12] = experiment: Compound was tested in vivo for its ability to inhibit DTH(delayed type hypersensitivity )in rat at a concentration of 3 mg/kg; format: functional; procedure, shortened: as §2
Mus musculus [13] = experiment: Compound was tested in vivo for its ability to inhibit DTH(delayed type hypersensitivity )in mouse at a concentration of 30 mg/kg.; format: functional; procedure, shortened: as §1
Rattus norvegicus [14] = experiment: Compound was tested in vivo for its ability to inhibit DTH(delayed type hypersensitivity )in rat at a concentration of 1 mg/kg; format: functional; procedure, shortened: as §2
Rattus norvegicus [15] = experiment: Compound was tested in vivo for its ability to inhibit DTH(delayed type hypersensitivity ) in rat at a concentration of 10 mg/kg; format: functional; procedure, shortened: as §2
Rattus norvegicus [16] = experiment: Compound was tested in vivo for its ability to inhibit DTH(delayed type hypersensitivity )in rat at a concentration of 50 mg/kg
Mus musculus [17] = experiment: In vivo ability to inhibit delayed type hypersensitivity in mouse at a concentration of 100 mg/kg; format: functional; procedure, shortened: as §1
Rattus norvegicus [18] = experiment: Compound was tested in vivo for its ability to inhibit DTH(delayed type hypersensitivity )in rat at a concentration of 50 mg/kg; format: functional; procedure, shortened: as §2
Rattus norvegicus [19] = experiment: Compound was tested in vivo for its ability to inhibit DTH(delayed type hypersensitivity ) in rat at a concentration of 1 mg/kg; format: functional; procedure, shortened: as §2

| half-life [1] | half-life [2] | IC50 [3] | IC50 [4] | Structure (SMILES) | inhibition in vivo at 30 mg/kg (Mus musculus [5]) | inhibition in vivo at 50 mg/kg (Rattus norvegicus [10]) | other results |
| --- | --- | --- | --- | --- | --- | --- | --- |
| – | – | > 10000 nM | > 10000 nM | N#C/C(C(=O)Nc1ccc(C(F)(F)F)cc1)=C(/O)c1ccc(C(F)(F)F)cc1 | – | – | inhibition in vivo at 10 mg/kg (Mus musculus [7]): 17%; inhibition in vivo at 10 mg/kg (Rattus norvegicus [8]): 16% |
| 2 h | 3 h | 3000 nM | 343 nM | N#C/C(C(=O)Nc1cccc(Cl)c1)=C(/O)C1CC1 | – | 25% | inhibition in vivo at 100 mg/kg (Mus musculus [9]): 55% |
| 21 h | 22 h | 36 nM | – | N#C/C(C(=O)Nc1ccc(Cl)cc1)=C(/O)C1CC1 | – | – | inhibition in vivo at 3 mg/kg (Rattus norvegicus [6]): 74% |
| 3 h | 3 h | 417 nM | 16 nM | N#C/C(C(=O)Nc1ccc([S+]([O-])C(F)(F)F)cc1)=C(/O)C1CC1 (centres undefined) | 25% | – | inhibition in vivo at 3 mg/kg (Rattus norvegicus [6]): 75% |
| 11 h | 10 h | 282 nM | 11 nM | Cc1cc(NC(=O)/C(C#N)=C(\O)C2CC2)ccc1C(F)(F)C(F)(F)F | – | – | inhibition in vivo at 30 mg/kg (Mus musculus [11]): 65%; inhibition in vivo at 3 mg/kg (Rattus norvegicus [12]): 70% |
| 33 h | 20 h | 36 nM | 79 nM | N#C/C(C(=O)Nc1ccc(Br)cc1)=C(/O)C1CC1 | 64% | – | inhibition in vivo at 10 mg/kg (Rattus norvegicus [15]): 58% |
| – | – | 16600 nM | 13300 nM | N#C/C(C(=O)Nc1ccccc1Cl)=C(/O)C1CC1 | – | -12% | inhibition in vivo at 100 mg/kg (Mus musculus [9]): 43% |
| – | – | 525 nM | 479 nM | N#C/C(C(=O)Nc1cccc(C(F)(F)F)c1)=C(/O)C1CC1 | 41% | 49% | – |
| – | – | 288 nM | 234 nM | Cc1ccc(NC(=O)/C(C#N)=C(\O)C2CC2)cc1 | – | 28% | inhibition in vivo at 100 mg/kg (Mus musculus [9]): 47% |
| – | – | 1580 nM | 2000 nM | N#C/C(C(=O)Nc1ccccc1)=C(/O)C1CC1 | 25% | 43% | – |
| 8 h | 4 h | 50 nM | 21 nM | N#C/C(C(=O)Nc1ccc([N+](=O)[O-])cc1)=C(/O)C1CC1 | – | – | inhibition in vivo at 30 mg/kg (Mus musculus [11]): 64%; inhibition in vivo at 50 mg/kg (Rattus norvegicus [16]): 90% |
| 10 h | 13 h | 178 nM | 11 nM | Cc1cc(NC(=O)/C(C#N)=C(\O)C2CC2)ccc1SC(F)(F)F | – | – | inhibition in vivo at 30 mg/kg (Mus musculus [11]): 55%; inhibition in vivo at 1 mg/kg (Rattus norvegicus [14]): 68% |
| – | – | 37200 nM | 4570 nM | N#CCc1ccc(NC(=O)/C(C#N)=C(\O)C2CC2)cc1 | – | 3% | inhibition in vivo at 100 mg/kg (Mus musculus [9]): 36% |
| 6 h | 5 h | 42 nM | 53 nM | N#C/C(C(=O)Nc1ccc(C#N)cc1)=C(/O)C1CC1 | 73% | – | inhibition in vivo at 10 mg/kg (Rattus norvegicus [15]): 47% |
| – | – | 2090 nM | 500 nM | C#C/C(O)=C(\C#N)C(=O)Nc1ccc(C(F)(F)F)cc1 | – | 4% | inhibition in vivo at 100 mg/kg (Mus musculus [9]): 45% |
| 14 h | 4 h | 178 nM | 18 nM | Cc1cc(NC(=O)/C(C#N)=C(\O)C2CC2)ccc1OC(F)(F)F | – | – | inhibition in vivo at 30 mg/kg (Mus musculus [11]): 61%; inhibition in vivo at 3 mg/kg (Rattus norvegicus [12]): 46% |
| 13 h | 7 h | 195 nM | 251 nM | C=C(C)/C(O)=C(\C#N)C(=O)Nc1ccc(C(F)(F)F)cc1 | – | 78% | inhibition in vivo at 100 mg/kg (Mus musculus [9]): 54% |
| < 2 h | < 1 h | 445 nM | 13 nM | CSc1ccc(NC(=O)/C(C#N)=C(\O)C2CC2)cc1 | – | 60% | inhibition in vivo at 100 mg/kg (Mus musculus [9]): 46% |

| Structure (SMILES) | half-life [1] | half-life [2] | IC50 [3] | IC50 [4] | inhibition in vivo at 30 mg/kg (Mus musculus [5]) | inhibition in vivo at 50 mg/kg (Rattus norvegicus [10]) | other results |
| --- | --- | --- | --- | --- | --- | --- | --- |
| N#C/C(C(=O)Nc1ccc(S(=O)(=O)C(F)(F)F)cc1)=C(/O)C1CC1 | 14 h | 14 h | 89 nM | 3 nM | 43% | – | inhibition in vivo at 3 mg/kg (Rattus norvegicus [6]): 66% |
| C=CC/C(O)=C(\C#N)C(=O)Nc1ccc(C(F)(F)F)cc1 | 23 h | 4 h | 63 nM | 107 nM | 75% | 79% | – |
| N#C/C(C(=O)Nc1ccc(OC(F)(F)F)cc1)=C(/O)C1CC1 | 42 h | 22 h | 173 nM | 5 nM | – | – | inhibition in vivo at 30 mg/kg (Mus musculus [13]): 85%; inhibition in vivo at 1 mg/kg (Rattus norvegicus [14]): 78% |
| N#C/C(C(=O)Nc1ccc(CCc2ccccc2)cc1)=C(/O)C1CC1 | – | – | – | 138 nM | – | – | inhibition in vivo at 100 mg/kg (Mus musculus [17]): 5%; inhibition in vivo at 50 mg/kg (Rattus norvegicus [18]): 51% |
| N#C/C(C(=O)Nc1ccc(SC(F)(F)F)cc1)=C(/O)C1CC1 | 6 h | 2 h | 100 nM | – | 39% | – | inhibition in vivo at 1 mg/kg (Rattus norvegicus [19]): 58% |
| N#C/C(C(=O)Nc1ccc(C(F)(F)F)cn1)=C(/O)C1CC1 | 5 h | 7 h | 158 nM | 17 nM | – | – | inhibition in vivo at 100 mg/kg (Mus musculus [17]): 67%; inhibition in vivo at 3 mg/kg (Rattus norvegicus [12]): 40% |
